Some results are limits rather than exact numbers.

A short description of assay [1]: Inhibition of rat brain particulate cAMP phosphodiesterase (inactive). In short, it runs like this: (§1)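 The particulate enzyme was the washed high-speed pellet, rehomogenized in sucrose buffer, then resuspended and dialyzed overnight in 20 mM Tris-HCl pH 7.5, 1 mM MgCl2, 0.1 mM DTT, and stored at -20 °C. Hydrolysis of 0.25 µM cAMP or cGMP was assayed at 30 °C in triplicate.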

Assay [2] is described as follows: Inhibition of rat brain cytosolic cAMP phosphodiesterase (inactive). An outline of the steps:
(§2)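 Rat brains without cerebellum were homogenized in 0.32 M sucrose, 5 mM Tris-HCl pH 7.5, 1 mM MgCl2, 0.1 mM DTT. After a 1000g spin and a high-speed spin, the supernatant was dialyzed overnight against 20 mM Tris-HCl pH 7.5, 1 mM MgCl2, 0.1 mM DTT. Assay used 0.25 µM cAMP or cGMP in triplicate at 30 °C.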

Assay [3] has as its target T1, cGMP-dependent 3',5'-cyclic phosphodiesterase (Rattus norvegicus, UniProt Q01062).
T1 sequence (Q01062 whole entry): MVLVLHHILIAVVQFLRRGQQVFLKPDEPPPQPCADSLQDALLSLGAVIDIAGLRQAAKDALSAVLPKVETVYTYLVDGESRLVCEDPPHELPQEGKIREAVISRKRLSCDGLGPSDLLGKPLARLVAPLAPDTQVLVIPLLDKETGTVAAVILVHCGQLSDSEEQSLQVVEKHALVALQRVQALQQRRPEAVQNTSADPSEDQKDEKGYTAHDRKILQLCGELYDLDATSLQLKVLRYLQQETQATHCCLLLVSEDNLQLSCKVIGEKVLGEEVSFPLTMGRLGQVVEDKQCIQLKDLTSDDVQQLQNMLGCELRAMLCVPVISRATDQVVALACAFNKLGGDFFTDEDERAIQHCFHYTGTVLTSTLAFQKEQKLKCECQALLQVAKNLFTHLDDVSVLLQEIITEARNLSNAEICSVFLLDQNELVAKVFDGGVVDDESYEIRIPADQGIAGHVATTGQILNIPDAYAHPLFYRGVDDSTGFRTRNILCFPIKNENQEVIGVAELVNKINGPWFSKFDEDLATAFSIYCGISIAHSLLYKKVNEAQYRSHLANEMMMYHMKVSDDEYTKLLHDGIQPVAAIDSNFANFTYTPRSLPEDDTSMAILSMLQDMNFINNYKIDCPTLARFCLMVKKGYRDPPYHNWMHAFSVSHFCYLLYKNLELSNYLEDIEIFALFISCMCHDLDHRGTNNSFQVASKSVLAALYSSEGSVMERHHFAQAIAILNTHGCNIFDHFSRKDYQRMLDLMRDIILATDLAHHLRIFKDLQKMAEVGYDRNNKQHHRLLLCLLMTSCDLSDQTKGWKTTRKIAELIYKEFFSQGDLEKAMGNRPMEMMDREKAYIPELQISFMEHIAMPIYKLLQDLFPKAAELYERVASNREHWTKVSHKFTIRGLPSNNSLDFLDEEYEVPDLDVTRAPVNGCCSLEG
The assay is described as follows: Inhibition of rat brain particulate cGMP phosphodiesterase (inactive). An outline of the steps: as §1

Assay [4] addresses T1, cGMP-dependent 3',5'-cyclic phosphodiesterase. Kind of assay: Inhibition of rat brain particulate cGMP phosphodiesterase (Inactive). An outline of the steps:
as §1

Assay [5] is described as follows: Inhibition of rat brain cytosolic cAMP phosphodiesterase (Inactive). An outline of the steps:
as §2

Assay [6] can be described thus: Inhibition of rat brain particulate cAMP phosphodiesterase (Inactive). An outline of the steps: as §1
The target in another assay is Phosphodiesterase 1 (Rattus norvegicus, UniProt Q63421+Q9EPR9+Q01066). Kind of assay: Inhibition of rat brain cytosolic cGMP phosphodiesterase. An outline of the steps:
as §2

The species entered for assay [7] is Rattus norvegicus. The assay is described as follows: Relative inhibition of cAMP and cGMP hydrolysis by cytosolic phosphodiesterase.
Assay [8] is filed under the species Rattus norvegicus. The assay is described as follows: Relative inhibition of cAMP and cGMP hydrolysis by particulate phosphodiesterase.
For assay [9], the target named is T1, cGMP-dependent 3',5'-cyclic phosphodiesterase. Kind of assay: Inhibition of rat brain particulate cGMP phosphodiesterase. In short, it runs like this:
as §1

Assay [10] in a line: Inhibition of rat brain cytosolic cAMP phosphodiesterase. Particulars: read-out: I 50; call rule not given here. An outline of the steps: as §2
The nature of assay [11]: Inhibition of rat brain particulate cAMP phosphodiesterase. Particulars: read-out: I 50.
Assay [12] is described as follows: Inhibition of rat brain particulate cAMP phosphodiesterase. The settings on record: read-out: I50. An outline of the steps:
as §1

Take `O=C(O)COc1cc(OCC(=O)O)c2c(=O)c(OCC(=O)O)c(-c3ccc(OCC(=O)O)c(OCC(=O)O)c3)oc2c1`: the “I 50” value in assay [1], in assay [2] and in [3] was “Not Active” each time.
Regarding `CCCC(=O)Oc1cc(OC(=O)CCC)c2c(=O)c(OC(=O)CCC)c(-c3ccc(OC(=O)CCC)c(OC(=O)CCC)c3)oc2c1`, the “I 50” value in assay [4], in assay [5] and in [6] was “Not Active” in each case.
Consider `COc1cc(OC)c2c(=O)c(OC)c(-c3ccc(OC)c(OC)c3)oc2c1`, for which, on Phosphodiesterase 1, the “I 50” value is more than 1000 µM. The Ratio in the assay listed under Rattus norvegicus [7] is less than 0.008; in the assay listed under Rattus norvegicus [8] it was 0.1. Further, the values for the IC50 in assay [9] (read-out: I 50), in [10] and in [11] were 96 µM, 6.3 µM and 10.2 µM, respectively.
With `CCOc1cc(O)c2c(=O)c(OCC)c(-c3ccc(OCC)c(OCC)c3)oc2c1`, the “I 50” value in assay [4], in [5] and in [6] was “Not Active” throughout.
For `CCCOc1cc(OCCC)c2c(=O)c(OCCC)c(-c3ccc(OCCC)c(OCCC)c3)oc2c1`, the “I 50” value in [4], in assay [5] and in assay [6] was “Not Active” throughout.
As to `CCOc1cc(OCC)c2c(=O)c(O)c(-c3ccc(OCC)c(OCC)c3)oc2c1`, the “I 50” value in assay [4], in assay [5] and in assay [6] was “Not Active” throughout.
Turning to `CCOc1cc(OCCBr)c2c(=O)c(OCC)c(-c3ccc(OCC)c(OCC)c3)oc2c1`, the “I 50” value at Phosphodiesterase 1 is more than 1000 µM. Moreover, the Ratio in the assay listed under Rattus norvegicus [7] is less than 0.04; in the assay listed under Rattus norvegicus [8], 0.18. Also, the IC50 stood at 96 µM in [9] (read-out: I 50), 40 µM in [10] and 17 µM in assay [11].
Regarding `CCOc1cc(OCC)c2c(=O)c(OCCO)c(-c3ccc(OCC)c(OCC)c3)oc2c1`, the “I 50” value in assay [4], in assay [5] and in assay [6] was “Not Active” each time.
In the case of `O=c1c(O)c(-c2ccc(O)c(O)c2)oc2cc(O)cc(O)c12` [QUERCETIN], at Phosphodiesterase 1, the “I 50” value was 275 µM. Also, the Ratio in the assay listed under Rattus norvegicus [7] was 0.32; in the assay filed under Rattus norvegicus [8], 0.24. The values for the IC50 in [9] (read-out: I 50), in [10] and in assay [11] were 81.3 µM, 87 µM and 20 µM, respectively.
On to `CCOc1cc(OCC(=O)O)c2c(=O)c(OCC)c(-c3ccc(OCC)c(OCC)c3)oc2c1`, for which, at Phosphodiesterase 1, the “I 50” value was determined as 63 µM. Further, the Ratio in the assay listed under Rattus norvegicus [7] and in the assay listed under Rattus norvegicus [8] was 0.32 each time. Also, the IC50 in [9] (read-out: I 50) is 48 µM; in assay [10], 20 µM; in assay [11], 16 µM.
`O=c1c(OCCBr)c(-c2ccc(OCCBr)c(OCCBr)c2)oc2cc(OCCBr)cc(OCCBr)c12`: the I 50 at Phosphodiesterase 1 was found to be 10000 µM. Further, the Ratio stood at 0.05 in the assay filed under Rattus norvegicus [7] and 0.73 in the assay filed under Rattus norvegicus [8]. Further, the results for the IC50 in [9] (read-out: I 50), in assay [10] and in assay [11] were 24.5 µM, 500 µM and 18 µM, respectively.
Consider `CCCOc1ccccc1-c1nc2nn[nH]c2c(=O)[nH]1` [ZAPRINAST], for which the IC50 in assay [9] (read-out: I50) was found to be 63.1 µM.
Take `CCOc1cc(OCC)c2c(=O)c(OCC)c(-c3ccc(OCC)c(OCC)c3)oc2c1`: the I 50 at Phosphodiesterase 1 is more than 10000 µM. The results for the Ratio in the assay listed under Rattus norvegicus [7] and in the assay listed under Rattus norvegicus [8] were less than 0.007 and 0.02, respectively. For the same molecule, the IC50 in assay [9] (read-out: I 50) was 350 µM; in [10] it was 70 µM; in assay [11], 7.7 µM.
`CCOc1cc(OCC)c2c(=O)c(OCCN(CC)CC)c(-c3ccc(OCC)c(OCC)c3)oc2c1` returned an I 50 on Phosphodiesterase 1 of 47 µM. The Ratio in the assay filed under Rattus norvegicus [7] was found to be 0.79; in the assay listed under Rattus norvegicus [8], 0.16. For the same molecule, the results for the IC50 in assay [9] (read-out: I50), in assay [10] and in assay [12] were 126 µM, 37 µM and 20 µM, respectively.
`CCOc1cc(OCCN(CC)CC)c2c(=O)c(OCC)c(-c3ccc(OCC)c(OCC)c3)oc2c1` gave an I 50 on Phosphodiesterase 1 of 58 µM. The Ratio in the assay listed under Rattus norvegicus [7] came out at 0.6; in the assay listed under Rattus norvegicus [8], 0.11. Moreover, the results for the IC50 in assay [9] (read-out: I50), in assay [10] and in assay [12] were 80 µM, 35 µM and 10 µM, respectively.
As to `CCOC(=O)COc1cc(OCC(=O)OCC)c2c(=O)c(OCC(=O)OCC)c(-c3ccc(OCC(=O)OCC)c(OCC(=O)OCC)c3)oc2c1`, the “I 50” value in assay [4], in [5] and in assay [6] was “Not Active” each time.
`CC(=O)Oc1cc(OC(C)=O)c2c(=O)c(OC(C)=O)c(-c3ccc(OC(C)=O)c(OC(C)=O)c3)oc2c1`: the Ratio in the assay listed under Rattus norvegicus [8] came to 0.46. Moreover, the IC50 in assay [9] (read-out: I 50) is 275 µM; in assay [10] it was 355 µM; in assay [11], 126 µM.
`CCOC(=O)COc1c(-c2ccc(OCC)c(OCC)c2)oc2cc(OCC)cc(OCC)c2c1=O`: the “I 50” value in assay [4], in assay [5] and in assay [6] was “Not Active” each time.
On to `O=c1c(OCCO)c(-c2ccc(OCCO)c(OCCO)c2)oc2cc(OCCO)cc(OCCO)c12`, for which the “I 50” value at Phosphodiesterase 1 was found to be 2800 µM. Moreover, the figures for the Ratio in the assay filed under Rattus norvegicus [7] and in the assay filed under Rattus norvegicus [8] were 0.17 and 0.05, respectively. The IC50 in [9] (read-out: I 50) was 1300 µM; in assay [10], 470 µM; in assay [11], 69 µM.
On to `CCOC(=O)COc1cc(OCC)cc2oc(-c3ccc(OCC)c(OCC)c3)c(OCC)c(=O)c12`, for which the “I 50” value on Phosphodiesterase 1 was more than 1000 µM. Also, the values for the Ratio in the assay listed under Rattus norvegicus [7] and in the assay listed under Rattus norvegicus [8] were less than 0.08 and 0.01, respectively. The IC50 in assay [9] (read-out: I 50) is 700 µM; in assay [10] it was 80 µM; in assay [11] it was 8.3 µM.
Consider `CCC(=O)Oc1cc(OC(=O)CC)c2c(=O)c(OC(=O)CC)c(-c3ccc(OC(=O)CC)c(OC(=O)CC)c3)oc2c1`, for which the “I 50” value in assay [4] and in [5] was “Not Active” throughout.
On Phosphodiesterase 1, `CCCCOc1cc(CC2CNC(=O)N2)ccc1OC` (stereo not drawn) [RO-201724] yielded an I 50 of more than 1000 µM. The Ratio in the assay listed under Rattus norvegicus [7] came to 0.16; in the assay listed under Rattus norvegicus [8], 0.007. Also, the figures for the IC50 in [9] (read-out: I 50), in [10] and in [11] were 10000 µM, 1660 µM and 74.1 µM, respectively.
The molecule `CCCOc1ccccc1-c1nc2[nH]nnc2c(=O)[nH]1` [ZAPRINAST] registered an I 50 at Phosphodiesterase 1 of 93.3 µM. The Ratio stood at 0.71 in the assay listed under Rattus norvegicus [7] and 1.17 in the assay listed under Rattus norvegicus [8]. Also, the IC50 in assay [10] was 66.1 µM; in assay [12] it was 74.1 µM.
On to `CCOc1cc(OCC)c2c(=O)c(OCC(=O)O)c(-c3ccc(OCC)c(OCC)c3)oc2c1`, for which, on Phosphodiesterase 1, the “I 50” value was more than 1000 µM. Besides, the Ratio is less than 0.01 in the assay filed under Rattus norvegicus [7] and 0.31 in the assay filed under Rattus norvegicus [8]. Further, the values for the IC50 in assay [9] (read-out: I 50), in assay [10] and in [11] were 71 µM, 10 µM and 22 µM, respectively.

(Values after ChEMBL document CHEMBL1122175, “Pentasubstituted quercetin analogues as selective inhibitors of particulate 3':5'-cyclic-AMP phosphodiesterase from rat brain” (J Med Chem, 1982).)
